Assay results of several laboratories.
Target: Serine/threonine-protein kinase DCLK1 (DCLK1, Homo sapiens, UniProt O15075)
Residues used in one study (O15075 1-740): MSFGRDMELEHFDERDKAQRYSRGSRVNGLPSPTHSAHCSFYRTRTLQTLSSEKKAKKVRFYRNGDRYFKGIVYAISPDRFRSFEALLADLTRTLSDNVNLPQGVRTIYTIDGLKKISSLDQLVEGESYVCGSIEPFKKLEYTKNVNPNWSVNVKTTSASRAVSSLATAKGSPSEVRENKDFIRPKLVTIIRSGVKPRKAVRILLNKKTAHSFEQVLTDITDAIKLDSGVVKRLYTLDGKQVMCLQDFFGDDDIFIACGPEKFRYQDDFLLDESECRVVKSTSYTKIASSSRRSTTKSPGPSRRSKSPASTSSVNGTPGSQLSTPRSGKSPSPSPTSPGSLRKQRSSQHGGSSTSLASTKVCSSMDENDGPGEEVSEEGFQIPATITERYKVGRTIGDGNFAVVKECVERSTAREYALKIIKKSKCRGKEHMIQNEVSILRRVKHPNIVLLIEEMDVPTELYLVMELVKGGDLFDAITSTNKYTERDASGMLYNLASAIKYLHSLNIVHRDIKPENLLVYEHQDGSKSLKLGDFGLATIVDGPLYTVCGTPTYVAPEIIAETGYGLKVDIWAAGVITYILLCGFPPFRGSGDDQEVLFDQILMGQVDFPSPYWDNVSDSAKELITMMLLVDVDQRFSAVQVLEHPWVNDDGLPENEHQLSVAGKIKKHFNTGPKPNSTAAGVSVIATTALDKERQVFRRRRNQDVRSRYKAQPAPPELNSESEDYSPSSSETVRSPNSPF

CN1CCN(c2cnc3c(C4CCN(C(=O)c5ccc(OC(F)(F)F)cc5N)CC4)ncnc3c2)CC1
remaining binding (cell-free assay, competition with immobilised ligand; 1 µM): 85%

O=C(NCC1CCOCC1)c1n[nH]cc1NC(=O)c1c(F)cccc1F
remaining binding (binding, competition with immobilised ligand; 1 µM): 75%

F[C@@H]1CCN(c2nccc(-c3cnn4ncccc34)n2)C1
remaining binding (binding, competition with immobilised ligand; 1 µM): 82%

CC(C)CC(=O)N1CCc2nc(-c3ccc(Br)cc3)nc(N(C)Cc3ccccc3)c2C1
remaining binding (cell-free assay, competition with immobilised ligand; 0.1 µM): 100%

N[C@H]1CCN(c2nccc(-c3cnn4ncccc34)n2)C1
remaining binding (binding, competition with immobilised ligand; 1 µM): 83%

Nc1ncc2c(n1)-c1c([nH]c3ccc(C#CC4CC4)cc13)CCCC2
remaining binding (binding, competition with immobilised ligand; 1 µM): 100%

Cc1nccc(COC(=O)N2C[C@@H]3[C@@H](CNC(=O)c4ccc5[nH]nnc5c4)[C@@H]3C2)n1
remaining binding (cell-free assay, competition with immobilised ligand; 1 µM): 90%

O=C(NCCCN1CCOCC1)c1ccc(Nc2ncc(Cl)c(-c3ccc(Cl)s3)n2)cc1
remaining binding (binding, competition with immobilised ligand; 1 µM): 56%

CC(C)(C)c1ccc(-c2nc(CBr)nn2-c2cccc(O)c2)cc1
remaining binding (cell-free assay, competition with immobilised ligand; 10 µM): 100%

N#Cc1ccccc1CSc1nnc2c(n1)[nH]c1ccccc12
remaining binding (binding, competition with immobilised ligand; 10 µM): 100%

C[C@H]1CCN(c2nccc(-c3cnn4ncccc34)n2)C1
remaining binding (binding, competition with immobilised ligand; 1 µM): 85%

Cc1noc([C@H]2C[C@@H](c3ccc(C(F)(F)F)cc3)CN(C(=O)N3CCS(=O)(=O)C3)C2)n1
remaining binding (cell-free assay, competition with immobilised ligand; 1 µM): 75%

C[C@@H]1CN(c2ccc3ncc(-c4ccc5[nH]nc(C6CC6)c5c4)n3n2)C[C@H](C)O1
remaining binding (binding, competition with immobilised ligand; 0.5 µM): 100%

COc1ncc2cc3ccccc3nc2c1C#N
remaining binding (cell-free assay, competition with immobilised ligand; 5 µM): 98%

CC1=C(C#N)C(c2ccc3c(c2)c(NC(=O)c2ccccc2C)nn3C)C(C#N)=C(C)N1
remaining binding (cell-free assay, competition with immobilised ligand; 1 µM): 79%

O=C(c1ccc(Nc2nccc(-c3cc4ccccc4s3)n2)cc1)N1CCC(N2CCCC2)CC1
remaining binding (binding, competition with immobilised ligand; 1 µM): 86%

Cn1nc(C(=O)NCc2ccc(C(=O)O)cc2)cc1-c1ccc2[nH]ccc2c1
remaining binding (cell-free assay, competition with immobilised ligand; 0.1 µM): 88%

CN(C)c1ncc(F)c(-c2cnn3ncccc23)n1
remaining binding (binding, competition with immobilised ligand; 1 µM): 61%

COc1cc(C(=O)N2CCC(N3CCN(C)CC3)CC2)ccc1Nc1ncc2c(n1)N(C)c1ccccc1C(=O)N2C
remaining binding (binding, competition with immobilised ligand; 10 µM): 4.2%

Cc1cnn2ncc(-c3ccnc(N(C)C)n3)c2c1
remaining binding (binding, competition with immobilised ligand; 1 µM): 91%

O=C(c1ccc(Nc2ncc(Cl)c(-c3cc4ccccc4s3)n2)cc1)N1CCC(N2CCCC2)CC1
remaining binding (binding, competition with immobilised ligand; 1 µM): 100%

CN(c1nccc(-c2cnn3ncccc23)n1)C1CC1
remaining binding (binding; 1 µM): 85%

COc1cnc(Nc2cccc(S(N)(=O)=O)c2)nc1N1CCN(c2ccccc2)C(=O)C1
remaining binding (binding, competition with immobilised ligand; 1 µM): 83%

CN([C@@H]1CCc2c(CC(=O)O)c3cc(S(C)(=O)=O)ccc3n2C1)S(=O)(=O)c1ccc(F)cc1
remaining binding (cell-free assay, competition with immobilised ligand; 1 µM): 79%

FC(F)(F)Oc1cccc(-c2cnc3ccc(-c4ccncc4)nn23)c1
remaining binding (cell-free assay, competition with immobilised ligand; 5 µM): 69%

CC1CCCN1c1nccc(-c2cnn3ncccc23)n1 (centres unmarked)
remaining binding (binding, competition with immobilised ligand; 1 µM): 87%
